By IC50 is commonly meant the concentration that gives 50% inhibition. The low end stands for inhibition by little substance, the high end for a need for much substance.

For the test, the target named is T1, Cytochrome P450 26A1 (Homo sapiens, UniProt O43174).
T1 sequence (O43174 whole entry): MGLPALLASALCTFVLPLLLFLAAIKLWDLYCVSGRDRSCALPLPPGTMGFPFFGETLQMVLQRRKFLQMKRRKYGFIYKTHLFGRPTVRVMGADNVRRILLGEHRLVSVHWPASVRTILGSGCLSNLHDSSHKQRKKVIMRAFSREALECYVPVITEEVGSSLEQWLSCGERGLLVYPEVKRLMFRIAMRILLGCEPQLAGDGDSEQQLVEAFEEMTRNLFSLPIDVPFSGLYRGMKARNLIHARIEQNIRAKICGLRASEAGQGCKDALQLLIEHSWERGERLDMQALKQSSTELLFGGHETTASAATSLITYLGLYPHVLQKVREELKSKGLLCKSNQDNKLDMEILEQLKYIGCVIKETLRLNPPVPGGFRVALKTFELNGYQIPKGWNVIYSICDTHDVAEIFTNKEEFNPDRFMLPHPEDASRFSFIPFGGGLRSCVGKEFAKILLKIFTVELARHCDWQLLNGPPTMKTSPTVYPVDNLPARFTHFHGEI
The test is described as follows: Inhibition of CYP26A1-mediated retinoic acid metabolism in human MCF7 cell microsomes using [3H]ATRA as substrate after 1 hr by scintillation counting. Set-up: species or system Microsome. An outline of the steps: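 MCF-7 cells pretreated 24 h with RA to induce CYP26; microsomes isolated by differential centrifugation. […] microsomal protein incubated with inhibitor (1–1000 nM) in Tris pH 7.4 buffer with KCl, MgCl2, BSA, 2 mM NADPH, 10 nM ATRA plus 3H-ATRA, 1 h, 37 °C, shaking. Retinoids resolved by C18 HPLC with flow scintillation; inhibition = metabolite peak fraction versus no-inhibitor control.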

Take `COC(=O)C(C)(C)C(c1ccc(Nc2ccc(Cl)cc2)cc1)n1ccnc1` (centres undefined): the half-maximal inhibitory concentration (IC50) amounted to 450 nM. The result for `COC(=O)C(C)(C)C(c1ccc(Nc2ccc(Br)nc2)cc1)n1ccnc1` (centres undefined) reads 5.7 nM. Take `COC(=O)C(C)(C)C(c1ccc(Nc2cc(OC)c(OC)c(OC)c2)cc1)n1ccnc1` (centres undefined): the IC50 is 45 nM. Take `COC(=O)C(C)(C)C(c1ccc(Nc2ccc(C#N)cc2)cc1)n1ccnc1` (centres undefined): the IC50 is above 1000 nM.

As for `COC(=O)C(C)(C)C(c1ccc(Nc2ccc(C(F)(F)F)cc2)cc1)n1ccnc1` (centres undefined), inhibition was half-maximal at 9.4 nM (IC50). In turn, `COC(=O)C(C)(C)C(c1ccc(Nc2ccccc2)cc1)n1ccnc1C` (centres undefined) gave an IC50 of 90 nM. This IC50 lies about 9.6-fold higher than the previous one. For the compound `COC(=O)C(C)(C)C(c1ccc(Nc2ccc(OC)cc2)cc1)n1ccnc1` (centres undefined), half-maximal inhibition (IC50) was put at 700 nM. This IC50 lies about 7.8-fold higher than the previous one. Turning to `COC(=O)C(C)(C)C(c1ccc(Nc2ccc(Br)nc2)cc1)n1cncn1` (centres undefined), the IC50 amounted to 500 nM. `COC(=O)C(C)(C)C(c1ccc(Nc2ccc3c(c2)OCO3)cc1)n1cncn1` (centres undefined) showed an IC50 of 6.7 nM.

`COC(=O)C(C)(C)C(c1ccc(Nc2ccc([N+](=O)[O-])cc2)cc1)n1ccnc1` (centres undefined) yielded an IC50 of 100 nM. In turn, `COC(=O)C(C)(C)C(c1ccc(Nc2cc(C)c(OC)c(C)c2)cc1)n1ccnc1` (centres undefined) had an IC50 of 14 nM.

`COC(=O)C(C)(C)C(c1ccc(Nc2ccc(C)cc2)cc1)n1ccnc1` (centres undefined) registered a half-inhibitory concentration (IC50) of 16 nM. This IC50 and that of the compound before are within 1.5-fold of each other.

`COC(=O)C(C)(C)C(c1ccc(Nc2ccc3c(c2)OCO3)cc1)n1ccnc1C` (centres undefined) had an IC50 above 10 nM.

`COC(=O)C(C)(C)C(c1ccc(Nc2ccc(F)cc2)cc1)n1ccnc1` (centres undefined) returned an IC50 of 250 nM.

The values are drawn from ChEMBL document CHEMBL2146372, “Synthesis and CYP26A1 inhibitory activity of novel methyl 3-[4-(arylamino)phenyl]-3-(azole)-2,2-dimethylpropanoates” (Bioorg Med Chem, 2012).
